Experiment [1] deals with Serotonin receptor 2a and 2c (5HT2A and 5HT2C) (Rattus norvegicus) (UniProt P08909+P14842). Put plainly: Relative affinity for 5-hydroxytryptamine 2C over 5-hydroxytryptamine 2A receptors. It is filed as protein assay.
Experiment [2] addresses T1, 5-hydroxytryptamine receptor 2C (Rattus norvegicus, UniProt P08909).
T1 sequence (P08909 whole entry): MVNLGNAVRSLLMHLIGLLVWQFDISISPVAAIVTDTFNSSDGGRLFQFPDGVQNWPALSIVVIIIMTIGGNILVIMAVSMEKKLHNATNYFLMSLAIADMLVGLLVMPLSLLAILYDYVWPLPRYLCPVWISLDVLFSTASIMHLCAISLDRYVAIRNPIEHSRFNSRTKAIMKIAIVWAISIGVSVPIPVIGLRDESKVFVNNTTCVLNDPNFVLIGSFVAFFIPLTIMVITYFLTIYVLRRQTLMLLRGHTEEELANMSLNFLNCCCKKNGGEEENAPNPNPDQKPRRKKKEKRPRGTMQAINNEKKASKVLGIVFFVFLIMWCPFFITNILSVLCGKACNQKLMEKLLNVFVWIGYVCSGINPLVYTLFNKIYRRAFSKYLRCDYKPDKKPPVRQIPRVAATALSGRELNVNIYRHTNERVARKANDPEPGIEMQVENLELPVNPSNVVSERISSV
Description: Displacement of [3H]mesulergine from rat 5-HT2C receptor expressed in HEK293. Put shortly: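 Binding to cloned rat 5-HT2C receptors expressed in HEK 293 cells, with [3H]mesulergine as radioligand. Each value is the mean of at least two determinations, each lying within 0.2 log unit of the mean.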
In general terms: Displacement assays read how much labelled ligand stays bound in the presence of the test substance.

The target of experiment [3] is 5-hydroxytryptamine receptor 2A (Rattus norvegicus, UniProt P14842). Description: Displacement of [3H]ketanserin from 5-HT2A receptor of rat frontal cortex. It is filed as tissue-based. In a few lines: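 Radioligand binding in rat frontal cortex membranes with [3H]ketanserin as the labelled ligand. Values are the mean of at least two determinations, each within 0.2 log unit of the mean.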

For experiment [4], the target named is 5-hydroxytryptamine receptor 2B (Rattus norvegicus, UniProt P30994). Description: Inhibition of 5-HT binding to 5-HT2B receptor of Rat stomach fundus. It is filed as tissue-based. The conditions noted are these: read-out: pA2 (converted). In a few lines:
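Functional rather than binding assay: inhibition of 5-HT-induced contractions of isolated rat stomach fundus. Values are the mean of at least two determinations, each within 0.2 log unit of the mean.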

Experimental findings from ChEMBL document CHEMBL1129596, “Synthesis, biological activity, and molecular modeling of selective 5-HT(2C/2B) receptor antagonists” (J Med Chem, 1996) are described below.

pKi: −log10 of the molar value. Some results are limits rather than exact numbers.

Serotonin receptor 2a and 2c (5HT2A and 5HT2C) (Rattus norvegicus), sequence (P14842 whole entry, looked up, one chain of several): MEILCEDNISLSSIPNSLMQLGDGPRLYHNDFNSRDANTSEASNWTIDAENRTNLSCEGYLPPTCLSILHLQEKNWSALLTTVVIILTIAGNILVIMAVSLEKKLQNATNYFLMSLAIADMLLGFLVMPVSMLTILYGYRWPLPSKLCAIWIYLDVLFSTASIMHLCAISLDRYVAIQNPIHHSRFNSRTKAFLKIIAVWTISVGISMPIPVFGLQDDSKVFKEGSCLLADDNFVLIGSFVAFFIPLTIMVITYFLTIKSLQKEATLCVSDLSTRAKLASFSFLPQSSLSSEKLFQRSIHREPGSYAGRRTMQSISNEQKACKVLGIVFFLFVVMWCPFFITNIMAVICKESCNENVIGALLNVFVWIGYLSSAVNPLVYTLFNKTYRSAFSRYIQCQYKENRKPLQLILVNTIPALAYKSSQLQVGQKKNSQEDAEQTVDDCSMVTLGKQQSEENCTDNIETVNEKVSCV
5-hydroxytryptamine receptor 2A, sequence (P14842 whole entry): as the sequence (P14842 whole entry, looked up, one chain of several) above
5-hydroxytryptamine receptor 2B, sequence (P30994 whole entry): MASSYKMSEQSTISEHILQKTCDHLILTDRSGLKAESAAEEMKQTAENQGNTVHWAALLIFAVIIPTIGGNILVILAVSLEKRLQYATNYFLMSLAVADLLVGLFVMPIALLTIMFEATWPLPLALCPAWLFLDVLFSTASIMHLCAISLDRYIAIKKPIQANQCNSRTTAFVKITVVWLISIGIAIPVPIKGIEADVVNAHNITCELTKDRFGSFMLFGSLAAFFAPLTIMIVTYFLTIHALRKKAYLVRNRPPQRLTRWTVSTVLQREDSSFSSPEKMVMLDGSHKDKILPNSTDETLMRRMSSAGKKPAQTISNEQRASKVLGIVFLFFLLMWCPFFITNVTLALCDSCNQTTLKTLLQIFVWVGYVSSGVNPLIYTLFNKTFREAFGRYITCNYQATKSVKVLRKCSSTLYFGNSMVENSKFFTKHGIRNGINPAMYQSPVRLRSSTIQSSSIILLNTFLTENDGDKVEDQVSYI

With `Cc1coc2cc3c(cc12)CCN3C(=O)Nc1cccnc1`, the Selectivity ratio in experiment [1] turned out to be 160. For the same compound, the pKi in experiment [2] is 8.60; in experiment [3], 6.40. Besides, the Kb in experiment [4] was 1.26 nM.
The matching figures for `O=C(Nc1cccnc1)N1CCc2cc3[nH]ccc3cc21`: 13, 6.90, 5.80 and 31.6 nM.
Take `CCCn1ccc2cc3c(cc21)CCN3C(=O)Nc1cccnc1`: the Selectivity ratio in experiment [1] was determined as 250. Further, the pKi is 7.90 in experiment [2] and 5.50 in experiment [3]. For the same compound, the Kb in experiment [4] was 7.94 nM.
As for `O=C(Nc1cccnc1)N1CCc2cc3c(ccn3Cc3ccccc3)cc21`, the Selectivity ratio in experiment [1] was over 130. Also, the pKi in experiment [2] is 7.30; in experiment [3], under 5.20. In addition, the Kb in experiment [4] was 200 nM.
On to `Cn1ccc2cc3c(cc21)CCN3C(=O)Nc1cccnc1`, for which the Selectivity ratio in experiment [1] stood at 100. Besides, the pKi in experiment [2] is 8.30; in experiment [3], 6.30. The Kb in experiment [4] is 3.16 nM.
On to `Cn1ccc2cc3c(cc21)N(C(=O)Nc1cccnc1)CC3`, for which the pKi in experiment [2] is 5.90.
Turning to `CC(C)n1ccc2cc3c(cc21)CCN3C(=O)Nc1cccnc1`, the Selectivity ratio in experiment [1] amounted to 400. In addition, the pKi in experiment [2] was 8.00; in experiment [3] it was 5.40. Besides, the Kb in experiment [4] was 6.31 nM.
Consider `Cn1ccc2ccc3c(c21)CCN3C(=O)Nc1cccnc1`, for which the Selectivity ratio in experiment [1] was found to be 50. Further, the pKi in experiment [2] was 7.20; in experiment [3] it was 5.50.
Take `CCn1ccc2cc3c(cc21)CCN3C(=O)Nc1cccnc1`: in experiment [1], the Selectivity ratio came out at 160. Further, the negative logarithm of the Ki (pKi) in experiment [2] was 8.10; in experiment [3] it was 5.90. Besides, the Kb in experiment [4] was 10 nM.
`O=C(Nc1cccnc1)N1CCc2cc3sccc3cc21`: the Selectivity ratio in experiment [1] was 30. For the same compound, the pKi was 8.10 in experiment [2] and 6.60 in experiment [3]. In addition, the Kb in experiment [4] was 10 nM.
The matching figures for `CN1CCc2cc3c(cc21)CCN3C(=O)Nc1cccnc1`: 80, 7.20, 5.30 and 12.6 nM.
Regarding `Cc1cc2cc3c(cc2n1C)CCN3C(=O)Nc1cccnc1`, the Selectivity ratio in experiment [1] came out at 80. The pKi in experiment [2] is 7.40; in experiment [3], 5.50. In experiment [4], the Kb was 20 nM.
On to `Cn1ccc2c3c(ccc21)N(C(=O)Nc1cccnc1)CC3`, for which the figures for the pKi in experiment [2] and in experiment [3] were 7.60 and 5.70, respectively. In addition, in experiment [4], the Kb was 15.8 nM.
In turn, `Cn1ccc2c3c(ccc21)CCN3C(=O)Nc1cccnc1` had a pKi in experiment [2] of 6.70.

As usually defined, the pKi is the negative decadic logarithm of the Ki, by convention in mol/L. A lower pKi goes with a large Ki.
